Consider 4 compounds from article PMC9486128 (The Journal of Biological Chemistry, 2022).

For test [1], the system named is acetylation of lysine residues within histone proteins of S. mansoni adult worm pairs. Briefly: Histone K-acetylation Western blot on adult worm pairs. The test is classed as cell-based, Schistosoma mansoni. In outline: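 Ten adult worm pairs were treated 24 or 72 h with test compound at concentrations taken from viability curves. Positive controls were TSA 1 μM and a reference HDAC inhibitor 20 μM; DMSO was the negative control. Lysis buffer contained 5 mM sodium butyrate. Histone-enriched fractions were run on 15% SDS-PAGE and blotted with anti-acetyl-lysine (1:4000) and anti-α-tubulin (1:5000), with Ponceau calibration. Acetyl-lysine densitometry was normalized to tubulin, then to DMSO.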

Test [2] addresses T1, SmHDAC8 (Schistosoma mansoni, UniProt A5H660).
T1 sequence (A5H660 1-440): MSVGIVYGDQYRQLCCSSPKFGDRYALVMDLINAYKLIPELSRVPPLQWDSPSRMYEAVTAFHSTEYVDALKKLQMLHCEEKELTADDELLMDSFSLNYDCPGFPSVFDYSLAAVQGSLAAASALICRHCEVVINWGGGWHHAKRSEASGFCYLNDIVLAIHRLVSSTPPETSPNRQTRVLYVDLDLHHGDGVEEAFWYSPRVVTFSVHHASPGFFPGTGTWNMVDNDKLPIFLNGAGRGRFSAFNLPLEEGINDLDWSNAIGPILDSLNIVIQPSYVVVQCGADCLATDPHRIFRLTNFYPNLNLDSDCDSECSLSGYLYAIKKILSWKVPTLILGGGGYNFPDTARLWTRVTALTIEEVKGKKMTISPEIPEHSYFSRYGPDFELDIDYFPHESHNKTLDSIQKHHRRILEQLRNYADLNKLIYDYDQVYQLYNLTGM
Briefly: Binding to SmHDAC8 by quenching of intrinsic fluorescence. In outline:
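Recombinant His6-tagged SmHDAC8 was expressed in E. coli BL21(DE3) and used at 0.125 μM in 50 mM Tris pH 8.0, 150 mM KCl, 100 μM DTT. It was titrated with test compound from 1.6 nM to 125 μM, with 5 min stirred equilibration per addition at 25 °C. Intrinsic fluorescence quenching was read at 340 nm (excitation 280 nm), averaging 4–5 accumulations. Ki came from a quadratic 1:1 binding fit.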

Test [3] deals with T2, hHDAC8 (Homo sapiens, UniProt Q9BY41).
T2 sequence (Q9BY41 1-377): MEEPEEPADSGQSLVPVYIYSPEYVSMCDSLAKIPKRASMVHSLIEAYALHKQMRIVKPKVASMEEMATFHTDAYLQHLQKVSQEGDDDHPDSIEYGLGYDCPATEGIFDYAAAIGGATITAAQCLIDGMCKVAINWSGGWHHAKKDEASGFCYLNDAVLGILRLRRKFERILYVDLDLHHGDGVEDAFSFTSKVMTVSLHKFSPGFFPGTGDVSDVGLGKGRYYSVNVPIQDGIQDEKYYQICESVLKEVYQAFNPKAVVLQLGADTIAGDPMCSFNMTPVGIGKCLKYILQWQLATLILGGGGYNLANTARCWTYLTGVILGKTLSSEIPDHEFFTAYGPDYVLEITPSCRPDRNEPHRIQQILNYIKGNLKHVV
Briefly: hHDAC8 enzymatic activity inhibition. The following applies: for enhancement in potency toward hHDAC8: NF2883 with respect to NF2453, NF2889 with respect to NF2452. The test is classed as biochemical.

Test [4] has as its system S. mansoni adult worm pairs. Briefly: Adult worm pairs viability assay. Type of test: cell-based, Schistosoma mansoni. The conditions noted are these: for reduction of adult worm pairs viability: day 7; for adult worm pairs viability: 24 h. In outline: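 Five adult worm pairs per sample were held in complete DMEM. Test compound was added once at 10, 20 or 50 μM, with no medium addition or replacement, against a DMSO vehicle control. Worms were scored 0–3 daily under a stereomicroscope for 7 days. The sample score was the sum of worm scores divided by worm number, expressed as percent relative to DMSO. Three experiments were run.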

The target of another test is T3, SmHDAC8 W198A mutant (Schistosoma mansoni, UniProt A5H660, W198A).
T3 sequence (A5H660 1-440 W198A): T1 sequence (A5H660 1-440) with W198A
Briefly: Fluorescence emission spectra of SmHDAC8 W198A mutant with inhibitors. Type of test: binding. The conditions noted are these: inhibitor 25 μM, excitation 280 and 298 nm. The method, boiled down:
(§1)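 WT SmHDAC8 or the W198A mutant (made by site-directed mutagenesis and expressed in E. coli) was used at 0.125 μM in 10 mM Tris pH 8.0, 150 mM KCl, 5 mM DTT. Protein was preincubated 15 min at 25 °C with 25 μM test compound, with a DMSO reference and enzyme-free blanks. Emission spectra were recorded after 280 and 298 nm excitation, averaging 4–5 accumulations. Some runs included 2 mM Na/K-tartrate.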

Test [5] has as its system S. mansoni larvae (schistosomula). Briefly: ATP-based luminescence viability assay on schistosomula. Type of test: cell-based, Schistosoma mansoni. The following applies: 72 h incubation, normalized to DMSO and gambogic acid 10 μM. The method, boiled down: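 Schistosomula of a Puerto Rican strain were made by mechanical transformation of cercariae and purified on a Percoll gradient. They were exposed at 150 per well in phenol-red-free DMEM to test compound in DMSO for 72 h at 37 °C, 5% CO2. CellTiterGlo luminescence was read after 30 min. Three independent experiments were run. LD50 came from a variable-slope log(inhibitor) versus normalized response fit.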

In another test the target is T4, WT SmHDAC8 (Schistosoma mansoni, UniProt A5H660).
T4 sequence (A5H660 1-440): T1 sequence (A5H660 1-440)
Briefly: Fluorescence emission spectra of WT SmHDAC8 with inhibitors. The test is classed as binding. The following applies: inhibitor 25 μM, excitation 280 and 298 nm. In outline: as §1

Test [6] deals with T2, hHDAC8. Briefly: Steady-state enzyme kinetics of hHDAC8 with fixed inhibitor concentration. The test is classed as biochemical. The following applies: for type of inhibition of hHDAC8: from steady-state kinetics. The method, boiled down: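 Commercial recombinant human HDAC8 from the Fluor-de-Lys kit was run with varied Fluor-de-Lys acetylated peptide-AMC substrate. Reactions contained vehicle or a fixed test compound concentration. Steady-state parameters came from Michaelis–Menten nonlinear regression.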

Test [7] concerns the target T1, SmHDAC8. Briefly: SmHDAC8 enzymatic activity inhibition. Type of test: biochemical. The following applies: for enhancement in potency toward SmHDAC8: NF2883 with respect to NF2453, NF2889 with respect to NF2452.
For the next test, the target named is T5, SmHDAC8 WT (Schistosoma mansoni, UniProt A5H660).
T5 sequence (A5H660 1-440): T1 sequence (A5H660 1-440)
Briefly: Steady-state enzyme kinetics of SmHDAC8 with fixed inhibitor concentration. Type of test: biochemical. The following applies: for type of inhibition of SmHDAC8: from steady-state kinetics and IC50 at different substrate concentrations. In outline: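 SmHDAC8 (0.425 μM) was preincubated 15 min at 25 °C with DMSO, 5 μM or 1 μM test compound. Timed aliquots were quenched with TSA/trypsin. Initial rates came from product versus time via standard curve and were fitted to Michaelis–Menten. Two to four independent experiments were run.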

Residue numbers refer to the chain shown, from its start. Values joined by “and” are separate entries in the source; they are usually repeats but may differ in a detail not shown here. Identical values can stand only once.

On to `CC(/C=C/C(=O)NO)=C\[C@@H](C)C(=O)c1ccc(N(C)C)cc1` [TSA, Trichostatin A, reference compound], for which the “increase of K-acetylation to tubulin ratio versus control” value in test [1] (1 μM, positive control) is given as “About 10 fold”.
On to `O=C(NO)c1ccc(Cn2c3c(c4cc(Br)ccc42)SC(c2ccccc2)C3)s1` (stereo not drawn) [NF2886, 5-((7-Bromo-2-phenyl-2,3-dihydro-4H-thieno[3,2-b]indol-4-yl)methyl)-N-hydroxythiophene-2-carboxamide], for which the affinity at SmHDAC8 [2] corresponds to a Ki of 9700 ± 7200 nM. On hHDAC8 [3], this compound returned a half-maximal inhibitory concentration (IC50) of 3140 ± 570 nM. The “reduction of adult worm pairs viability” value in [4] (10 μM) was “ineffective”; in [4] (20 μM) it was roughly 50%; in [4] (50 μM), roughly 50%. Also, the “fluorescence signal of SmHDAC8 W198A mutant with respect to control” value on SmHDAC8 W198A mutant is reported as “quenching”. In addition, in test [5], the LD50 on schistosomula is ~60 µM and 59.9 ± 4.9 µM. For the same compound, the “fluorescence signal of WT SmHDAC8 with respect to control” value on WT SmHDAC8 was “quenched”. The “type of inhibition of hHDAC8” value on hHDAC8 [6] is reported as “competitive”. Moreover, the figures for the kcat at hHDAC8 [6] (hHDAC8 with 5 μM NF2886) and at SmHDAC8 WT (SmHDAC8 with 5 μM NF2886) were 0.012 ± 0.004 s⁻¹ and 0.017 ± 0.003 s⁻¹, respectively. The “increase of IC50 with 150 μM substrate versus 50 μM” value at SmHDAC8 [7] (SmHDAC8) is listed as roughly 2 fold. On SmHDAC8 WT (SmHDAC8 with 5 μM inhibitor), the “increment of KM versus vehicle” value is listed as greater than 3 fold. The “type of inhibition of SmHDAC8” value on SmHDAC8 WT is given as “competitive inhibitor”.
At SmHDAC8 [2], `CN1CCC2(CC1)c1ccccc1N(Cc1ccc(C(=O)NO)s1)C2c1ccc(Cl)cc1` (stereo not drawn) [NF2883, 5-((2-(4-chlorophenyl)-1′-methylspiro[indoline-3,4′-piperidin]-1-yl)methyl)-N-hydroxythiophene-2-carboxamide] gave an inhibition constant Ki of 130 ± 50 nM. At hHDAC8 [3], this compound returned a concentration for half-maximal inhibition (IC50) of 160 ± 20 nM. The “enhancement in potency toward hHDAC8” value at hHDAC8 [3] is reported as “about 20 fold”. The “reduction of adult worm pairs viability” value in test [4] (10 μM) is reported as 50%; in test [4] (20 μM), “almost complete death”. In addition, in [4] (50 μM), the “adult worm pairs viability” value is “immediate loss of viability”. In test [5], this compound yielded an LD50 on schistosomula of 26.2 ± 1.1 µM. Also, the “enhancement in potency toward SmHDAC8” value at SmHDAC8 [7] is “about 20 fold”.
On to `CN1CCC2(CC1)c1ccccc1N(Cc1ccc(C(=O)NO)s1)C2c1cccc(Cl)c1` (stereo not drawn) [NF2889, 5-((2-(3-Chlorophenyl)-1′-methylspiro[indoline-3,4′-piperidin]-1-yl)methyl)-N-hydroxythiophene-2-carboxamide], for which affinity on SmHDAC8 [2] was put at a Ki of 600 ± 200 nM. In addition, it took 1320 ± 70 nM to reach half-maximal inhibition at hHDAC8 [3] (IC50). Besides, the “enhancement in potency toward hHDAC8” value at hHDAC8 [3] came out at 2 fold. The “reduction of adult worm pairs viability” value in test [4] (10 μM) is 50%; in test [4] (20 μM), “almost complete death”. For the same compound, the “adult worm pairs viability” value in test [4] (50 μM) is “immediate loss of viability”. Moreover, at SmHDAC8 W198A mutant, the “fluorescence signal of SmHDAC8 W198A mutant with respect to control” value is recorded as “no quenching”. Moreover, in [5], the LD50 on schistosomula came out at 26.2 ± 1.6 µM. In addition, the “fluorescence signal of WT SmHDAC8 with respect to control” value on WT SmHDAC8 is “quenched”. Further, the “increase of lysine acetylation signal versus DMSO” value in test [1] (5 μM for 72 h) is 11 fold; in test [1] (10 μM for 24 h) it was 6.5 fold. For the same compound, the “type of inhibition of hHDAC8” value on hHDAC8 [6] is on record as “competitive”. Also, the catalytic constant (kcat) was found to be 0.011 ± 0.005 s⁻¹ at hHDAC8 [6] (hHDAC8 with 2 μM NF2889) and 0.007 ± 0.003 s⁻¹ at SmHDAC8 WT (SmHDAC8 with 1 μM NF2889). Besides, the “enhancement in potency toward SmHDAC8” value at SmHDAC8 [7] came out at 6 fold. Besides, on SmHDAC8 WT, the “type of inhibition of SmHDAC8” value is on record as “mixed-type inhibition”.
